The values below come from ChEMBL document CHEMBL5653631, “A Potent and Selective ULK1 Inhibitor Suppresses Autophagy and Sensitizes Cancer Cells to Nutrient Stress” (iScience, 2018).

Test [1] deals with Serine/threonine-protein kinase SIK1 (Homo sapiens) (UniProt P57059). As to the kind of experiment: Inhibition of human recombinant SIK at 40 nM related to control ULK1.
Test [2] concerns the target Calcium/calmodulin-dependent protein kinase type II subunit alpha (Homo sapiens) (UniProt Q9UQM7). As to the kind of experiment: Inhibition of human recombinant CaMK2a at 40 nM in presence of ATP by radiometric assay relative to control.
The target in test [3] is T1, Mitogen-activated protein kinase 13 (Homo sapiens) (UniProt O15264).
T1 sequence (whole entry): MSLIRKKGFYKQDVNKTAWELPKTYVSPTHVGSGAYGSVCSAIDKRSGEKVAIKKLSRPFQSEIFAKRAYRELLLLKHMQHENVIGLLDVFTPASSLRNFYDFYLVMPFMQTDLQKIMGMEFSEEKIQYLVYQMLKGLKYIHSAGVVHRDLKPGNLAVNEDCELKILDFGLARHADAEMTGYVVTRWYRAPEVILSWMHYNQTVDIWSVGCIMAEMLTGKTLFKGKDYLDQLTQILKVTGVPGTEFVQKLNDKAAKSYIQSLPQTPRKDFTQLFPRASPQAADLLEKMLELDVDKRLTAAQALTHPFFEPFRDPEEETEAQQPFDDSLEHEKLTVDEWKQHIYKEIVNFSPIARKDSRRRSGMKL
Description: Inhibition of human recombinant p38delta at 40 nM related to control ULK1.

Test [4] deals with Calcium/calmodulin-dependent protein kinase kinase 1 (Homo sapiens) (UniProt Q8N5S9). As to the kind of experiment: Inhibition of human recombinant CaMKK1 at 500 nM in presence of ATP by radiometric assay relative to control.
Chain of Calcium/calmodulin-dependent protein kinase kinase 1 (Homo sapiens) (Q8N5S9 whole entry, looked up): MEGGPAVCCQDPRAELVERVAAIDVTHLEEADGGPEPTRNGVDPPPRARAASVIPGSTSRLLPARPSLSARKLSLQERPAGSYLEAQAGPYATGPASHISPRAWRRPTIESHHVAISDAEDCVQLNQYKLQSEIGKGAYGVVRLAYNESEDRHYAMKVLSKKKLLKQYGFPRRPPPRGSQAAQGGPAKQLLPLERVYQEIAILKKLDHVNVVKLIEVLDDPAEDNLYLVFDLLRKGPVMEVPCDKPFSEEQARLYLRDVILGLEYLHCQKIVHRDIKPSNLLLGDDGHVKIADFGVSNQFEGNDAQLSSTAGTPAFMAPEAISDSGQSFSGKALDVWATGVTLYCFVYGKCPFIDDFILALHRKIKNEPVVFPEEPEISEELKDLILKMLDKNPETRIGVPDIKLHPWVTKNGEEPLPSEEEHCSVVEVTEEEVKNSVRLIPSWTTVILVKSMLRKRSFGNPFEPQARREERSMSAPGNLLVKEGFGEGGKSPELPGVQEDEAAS
The target in test [5] is Serine/threonine-protein kinase MRCK beta (Homo sapiens) (UniProt Q9Y5S2). Description: Inhibition of human recombinant MRCKb at 500 nM in presence of ATP by radiometric assay relative to control.
Test [6] addresses T2, Serine/threonine-protein kinase BRSK2 (Homo sapiens) (UniProt Q8IWQ3).
T2 sequence (whole entry): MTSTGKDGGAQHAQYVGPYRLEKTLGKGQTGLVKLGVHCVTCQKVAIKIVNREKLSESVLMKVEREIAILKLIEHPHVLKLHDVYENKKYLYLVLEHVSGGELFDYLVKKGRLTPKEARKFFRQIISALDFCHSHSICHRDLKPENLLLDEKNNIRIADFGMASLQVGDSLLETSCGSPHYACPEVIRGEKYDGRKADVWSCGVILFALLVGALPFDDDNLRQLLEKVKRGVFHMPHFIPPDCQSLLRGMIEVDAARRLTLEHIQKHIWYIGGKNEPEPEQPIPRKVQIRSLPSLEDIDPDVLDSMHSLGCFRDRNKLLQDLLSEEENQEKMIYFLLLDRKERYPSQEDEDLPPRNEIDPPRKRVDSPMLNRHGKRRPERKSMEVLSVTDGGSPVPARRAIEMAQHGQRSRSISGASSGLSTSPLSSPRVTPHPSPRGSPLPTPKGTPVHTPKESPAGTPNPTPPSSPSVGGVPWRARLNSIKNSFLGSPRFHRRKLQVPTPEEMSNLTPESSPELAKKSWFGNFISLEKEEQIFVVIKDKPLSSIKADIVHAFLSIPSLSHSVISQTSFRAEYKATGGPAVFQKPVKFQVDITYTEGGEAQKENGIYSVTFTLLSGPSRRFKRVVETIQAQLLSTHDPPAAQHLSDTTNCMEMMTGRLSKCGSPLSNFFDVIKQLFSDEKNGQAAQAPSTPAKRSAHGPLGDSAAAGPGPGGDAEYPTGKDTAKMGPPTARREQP
Description: Inhibition of human recombinant BRSK2 at 500 nM in presence of ATP by radiometric assay relative to control. The method, boiled down: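 Recombinant human kinase panel (327 kinases) run as radiometric activity assays, each kinase in duplicate at one compound concentration. Activity remaining expressed relative to vehicle control; percent inhibition taken as 100% minus % activity remaining.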

Test [7] addresses T3, Serine/threonine-protein kinase Nek3 (Homo sapiens) (UniProt P51956).
T3 sequence (whole entry): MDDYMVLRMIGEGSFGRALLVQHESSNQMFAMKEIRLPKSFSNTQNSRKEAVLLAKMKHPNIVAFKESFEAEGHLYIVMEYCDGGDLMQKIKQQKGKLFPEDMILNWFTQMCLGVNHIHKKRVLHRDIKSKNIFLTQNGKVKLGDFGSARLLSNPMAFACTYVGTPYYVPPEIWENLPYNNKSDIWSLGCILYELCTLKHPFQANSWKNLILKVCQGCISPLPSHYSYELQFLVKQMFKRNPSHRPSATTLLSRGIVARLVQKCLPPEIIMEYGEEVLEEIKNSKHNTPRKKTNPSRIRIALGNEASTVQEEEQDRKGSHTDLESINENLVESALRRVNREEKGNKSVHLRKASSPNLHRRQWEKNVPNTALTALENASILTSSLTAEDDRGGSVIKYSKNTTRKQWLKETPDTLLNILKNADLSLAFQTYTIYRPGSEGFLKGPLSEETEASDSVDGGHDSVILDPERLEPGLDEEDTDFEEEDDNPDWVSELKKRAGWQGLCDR
Description: Inhibition of human recombinant NEK3 at 15 nM in presence of ATP by radiometric assay relative to control.

Test [8] concerns the target Ribosomal protein S6 kinase alpha-2 (Homo sapiens) (UniProt Q15349). As to the kind of experiment: Inhibition of human recombinant RSK3 at 15 nM related to control ULK1.
In test [9] the target is Serine/threonine-protein kinase WNK1 (Homo sapiens) (UniProt Q9H4A3). Description: Inhibition of human recombinant Wnk1 at 15 nM related to control ULK1.
Chain of Serine/threonine-protein kinase WNK1 (Homo sapiens) (Q9H4A3 whole entry, looked up): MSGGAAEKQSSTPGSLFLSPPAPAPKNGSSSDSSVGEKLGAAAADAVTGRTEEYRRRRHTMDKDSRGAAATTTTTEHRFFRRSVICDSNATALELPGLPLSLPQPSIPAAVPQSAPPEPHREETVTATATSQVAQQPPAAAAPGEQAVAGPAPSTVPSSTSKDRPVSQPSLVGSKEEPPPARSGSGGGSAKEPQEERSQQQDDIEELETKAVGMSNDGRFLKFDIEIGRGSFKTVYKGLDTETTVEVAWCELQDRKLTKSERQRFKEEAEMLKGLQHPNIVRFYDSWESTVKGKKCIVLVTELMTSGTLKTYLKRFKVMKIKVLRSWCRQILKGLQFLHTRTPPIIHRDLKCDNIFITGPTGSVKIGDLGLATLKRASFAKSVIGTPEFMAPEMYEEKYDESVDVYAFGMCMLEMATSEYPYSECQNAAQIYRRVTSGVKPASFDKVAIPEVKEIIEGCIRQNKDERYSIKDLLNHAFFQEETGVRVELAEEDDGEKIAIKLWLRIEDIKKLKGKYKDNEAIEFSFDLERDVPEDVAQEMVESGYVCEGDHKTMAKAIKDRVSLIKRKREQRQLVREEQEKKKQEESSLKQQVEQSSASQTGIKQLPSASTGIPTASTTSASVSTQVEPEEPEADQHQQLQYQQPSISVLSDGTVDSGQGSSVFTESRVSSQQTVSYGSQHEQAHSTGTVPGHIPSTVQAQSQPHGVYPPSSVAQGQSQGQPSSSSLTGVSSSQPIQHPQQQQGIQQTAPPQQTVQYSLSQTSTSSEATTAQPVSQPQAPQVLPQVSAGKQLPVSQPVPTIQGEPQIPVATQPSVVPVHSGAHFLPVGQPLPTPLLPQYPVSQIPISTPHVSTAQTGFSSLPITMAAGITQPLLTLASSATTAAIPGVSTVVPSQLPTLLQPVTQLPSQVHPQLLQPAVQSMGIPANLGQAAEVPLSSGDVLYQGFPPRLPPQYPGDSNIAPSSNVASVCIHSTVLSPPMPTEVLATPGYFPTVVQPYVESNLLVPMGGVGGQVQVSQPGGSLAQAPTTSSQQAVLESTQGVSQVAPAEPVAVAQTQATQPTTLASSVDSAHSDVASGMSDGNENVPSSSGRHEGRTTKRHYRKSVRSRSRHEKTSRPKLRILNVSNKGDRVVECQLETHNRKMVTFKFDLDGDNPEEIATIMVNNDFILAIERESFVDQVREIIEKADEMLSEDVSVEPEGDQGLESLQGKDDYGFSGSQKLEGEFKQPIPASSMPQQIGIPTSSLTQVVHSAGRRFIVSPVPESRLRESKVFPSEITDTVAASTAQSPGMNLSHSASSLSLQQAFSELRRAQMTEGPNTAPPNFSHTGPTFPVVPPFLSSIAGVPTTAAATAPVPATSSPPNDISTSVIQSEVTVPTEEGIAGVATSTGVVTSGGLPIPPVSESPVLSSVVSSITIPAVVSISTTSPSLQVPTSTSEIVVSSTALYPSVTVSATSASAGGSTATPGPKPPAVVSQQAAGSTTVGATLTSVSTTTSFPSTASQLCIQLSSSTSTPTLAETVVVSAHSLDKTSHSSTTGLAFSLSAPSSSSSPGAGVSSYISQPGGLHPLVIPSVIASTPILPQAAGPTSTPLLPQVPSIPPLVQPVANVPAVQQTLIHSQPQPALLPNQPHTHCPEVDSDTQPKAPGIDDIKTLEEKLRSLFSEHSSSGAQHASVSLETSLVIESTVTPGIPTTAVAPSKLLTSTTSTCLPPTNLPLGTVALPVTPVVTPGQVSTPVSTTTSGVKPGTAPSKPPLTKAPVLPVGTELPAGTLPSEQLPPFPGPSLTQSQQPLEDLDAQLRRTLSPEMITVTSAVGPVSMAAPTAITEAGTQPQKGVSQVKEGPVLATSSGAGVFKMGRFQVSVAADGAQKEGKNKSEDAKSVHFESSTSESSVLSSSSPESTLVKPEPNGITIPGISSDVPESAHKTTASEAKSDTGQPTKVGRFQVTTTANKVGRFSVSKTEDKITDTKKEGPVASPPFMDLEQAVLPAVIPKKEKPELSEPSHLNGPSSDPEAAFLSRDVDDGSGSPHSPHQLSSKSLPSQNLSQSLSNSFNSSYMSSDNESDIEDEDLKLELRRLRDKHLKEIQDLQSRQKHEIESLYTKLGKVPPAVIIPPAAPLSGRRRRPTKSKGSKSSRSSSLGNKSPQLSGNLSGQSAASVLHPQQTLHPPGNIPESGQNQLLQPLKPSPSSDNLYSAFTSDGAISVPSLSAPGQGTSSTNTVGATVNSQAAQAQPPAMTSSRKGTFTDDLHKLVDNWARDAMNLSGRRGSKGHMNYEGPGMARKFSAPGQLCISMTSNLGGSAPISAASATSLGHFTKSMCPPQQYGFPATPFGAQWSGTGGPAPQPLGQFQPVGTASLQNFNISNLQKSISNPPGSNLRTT

Chain of Serine/threonine-protein kinase SIK1 (Homo sapiens) (P57059 whole entry): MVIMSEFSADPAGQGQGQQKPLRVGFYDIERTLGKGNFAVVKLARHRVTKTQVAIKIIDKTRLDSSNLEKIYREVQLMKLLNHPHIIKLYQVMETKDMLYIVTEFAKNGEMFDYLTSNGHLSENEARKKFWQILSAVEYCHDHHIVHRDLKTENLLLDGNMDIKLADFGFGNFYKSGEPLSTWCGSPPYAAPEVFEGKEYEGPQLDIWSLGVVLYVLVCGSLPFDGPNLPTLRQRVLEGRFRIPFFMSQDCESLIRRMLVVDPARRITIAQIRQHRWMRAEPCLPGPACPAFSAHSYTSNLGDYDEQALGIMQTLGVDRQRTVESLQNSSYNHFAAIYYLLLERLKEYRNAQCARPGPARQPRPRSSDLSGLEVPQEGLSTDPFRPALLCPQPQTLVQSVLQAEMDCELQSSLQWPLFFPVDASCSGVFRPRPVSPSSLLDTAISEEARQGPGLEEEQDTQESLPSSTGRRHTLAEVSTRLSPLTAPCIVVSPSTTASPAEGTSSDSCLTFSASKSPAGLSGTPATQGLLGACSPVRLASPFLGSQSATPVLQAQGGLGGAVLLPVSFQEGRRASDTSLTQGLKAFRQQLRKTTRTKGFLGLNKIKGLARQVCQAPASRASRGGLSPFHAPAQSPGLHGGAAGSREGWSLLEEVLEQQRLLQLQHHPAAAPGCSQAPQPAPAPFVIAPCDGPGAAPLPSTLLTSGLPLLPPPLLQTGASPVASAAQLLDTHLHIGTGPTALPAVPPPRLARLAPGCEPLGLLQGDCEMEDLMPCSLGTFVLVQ
Chain of Ribosomal protein S6 kinase alpha-2 (Homo sapiens) (Q15349 whole entry): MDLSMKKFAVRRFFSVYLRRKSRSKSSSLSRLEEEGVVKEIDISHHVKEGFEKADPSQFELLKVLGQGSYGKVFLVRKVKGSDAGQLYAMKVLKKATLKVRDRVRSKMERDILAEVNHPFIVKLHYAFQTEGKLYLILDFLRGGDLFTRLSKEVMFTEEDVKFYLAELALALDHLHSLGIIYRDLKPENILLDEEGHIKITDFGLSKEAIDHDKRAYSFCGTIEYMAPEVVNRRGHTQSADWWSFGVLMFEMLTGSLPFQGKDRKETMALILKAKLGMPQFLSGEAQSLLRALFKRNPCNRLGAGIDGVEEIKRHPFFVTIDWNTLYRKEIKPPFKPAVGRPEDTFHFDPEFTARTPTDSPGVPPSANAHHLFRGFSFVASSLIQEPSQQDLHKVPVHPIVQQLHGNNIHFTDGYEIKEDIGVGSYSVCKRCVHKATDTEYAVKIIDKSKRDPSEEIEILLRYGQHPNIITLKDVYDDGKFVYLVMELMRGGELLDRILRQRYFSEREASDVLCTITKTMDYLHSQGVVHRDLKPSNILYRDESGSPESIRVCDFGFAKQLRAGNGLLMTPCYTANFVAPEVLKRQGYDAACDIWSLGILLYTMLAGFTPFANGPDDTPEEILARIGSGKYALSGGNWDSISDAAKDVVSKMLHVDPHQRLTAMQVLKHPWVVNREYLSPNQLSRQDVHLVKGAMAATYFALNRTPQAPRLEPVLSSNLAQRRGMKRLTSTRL
Chain of Calcium/calmodulin-dependent protein kinase type II subunit alpha (Homo sapiens) (Q9UQM7 whole entry): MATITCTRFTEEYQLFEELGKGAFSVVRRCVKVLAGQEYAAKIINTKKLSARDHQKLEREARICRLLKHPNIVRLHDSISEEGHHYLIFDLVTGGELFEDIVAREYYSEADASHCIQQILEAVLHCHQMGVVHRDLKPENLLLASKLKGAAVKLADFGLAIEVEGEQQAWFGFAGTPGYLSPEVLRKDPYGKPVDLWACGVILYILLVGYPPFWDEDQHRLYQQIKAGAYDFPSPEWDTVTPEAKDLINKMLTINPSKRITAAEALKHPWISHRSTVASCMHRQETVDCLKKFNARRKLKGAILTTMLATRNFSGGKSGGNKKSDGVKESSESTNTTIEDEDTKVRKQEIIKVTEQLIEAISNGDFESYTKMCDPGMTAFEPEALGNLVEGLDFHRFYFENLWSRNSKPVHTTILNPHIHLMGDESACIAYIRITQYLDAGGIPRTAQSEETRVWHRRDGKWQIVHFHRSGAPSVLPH

A word on the inhibition: it is the change of the read-out against control, counted positive when it falls. Regarding `O=C(N[C@@H](C1CC1)C(F)(F)F)c1cc(-c2cnn3cc(-c4ccc(F)cc4)cnc23)cs1`, the figures for the fold change (FC) in test [1] and in test [3] were 0.27 and 0.16, respectively. For the same compound, the inhibition in test [2] is 0%.

As for `CNC(=O)c1ccccc1Oc1nc(Nc2cc(OC)c(OC)c(OC)c2)ncc1Br`, the inhibition was determined as 8% in test [4], 0% in test [5] and 3% in test [6].

For `CC(C)[C@H](NC(=O)c1cc(-c2cnn3cc(-c4ccc(OCCN5CCCCC5)cc4)cnc23)cs1)C(F)(F)F`, in test [7], the inhibition came out at 1%. In addition, the fold change (FC) is 0.03 in test [8] and 0.05 in test [9].
